Reference: ChEMBL document CHEMBL1275524, “Activities of antifungal agents against yeasts and filamentous fungi: assessment according to the methodology of the European Committee on Antimicrobial Susceptibility Testing” (2008)
Converted amounts (≈) assume the structure as drawn.

How the values were obtained:
[1] = tested on: Aspergillus terreus; assay: Antifungal activity against Aspergillus terreus by EUCAST method; format: functional
[2] = tested on: Aspergillus fumigatus; assay: Antifungal activity against Aspergillus fumigatus by EUCAST method; format: functional
[3] = tested on: Penicillium sp.; assay: Antifungal activity against Penicillium species by EUCAST method; format: functional; settings: read-out: MEC
[4] = tested on: Lomentospora prolificans; assay: Antifungal activity against Scedosporium prolificans by EUCAST method; format: functional; settings: read-out: MEC
Procedure, shortened: (§1)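 Broth microdilution following the EUCAST reference procedure for spore-forming moulds, in flat-bottom plates with RPMI 1640 plus 2% glucose. Inoculum was 2 × 10^5 to 5 × 10^5 CFU/ml. MICs were read visually at 24 and 48 h as 100% growth reduction versus a drug-free control for polyenes and azoles. MEC was used for caspofungin. Tests were run in duplicate and repeated twice.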

[5] = tested on: Talaromyces marneffei; assay: Antifungal activity against Penicillium marneffei; format: functional
[6] = tested on: Trichosporon asahii; assay: Antifungal activity against Trichosporon asahii; format: functional
Procedure, shortened: (§2)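 Nonfermentative yeasts were tested by the EUCAST microdilution recommendations with one change: plates were sealed and agitated at 350 rpm and 30°C for 48 h.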

[7] = tested on: Sporothrix schenckii; assay: Antifungal activity against Sporothrix schenckii; format: functional; procedure, shortened: as §1
[8] = tested on: Scedosporium apiospermum; assay: Antifungal activity against Scedosporium apiospermum; format: functional; procedure, shortened: as §1
[9] = tested on: Meyerozyma guilliermondii; assay: Antifungal activity against Candida guilliermondii by EUCAST method; format: functional
Procedure, shortened: (§3)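 Broth microdilution in flat-bottom plates in RPMI 1640 with 2% glucose; inoculum 0.5 × 105 to 2.5 × 10^5 CFU/ml. MICs were read spectrophotometrically at 24 h. AMB endpoint: ≥90% growth reduction vs drug-free control well. Azole and CPF endpoint: 50% reduction in optical density. MFC was taken as the lowest concentration giving 99% killing.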

[10] = tested on: Rhizopus; assay: Antifungal activity against Rhizopus species by EUCAST method; format: functional; settings: read-out: MEC; procedure, shortened: as §1
[11] = tested on: Lichtheimia corymbifera; assay: Antifungal activity against Absidia corymbifera; format: functional
[12] = Antifungal activity against Rhizopus microsporus var. oligosporus by EUCAST method; format: functional; procedure, shortened: as §1
[13] = Antifungal activity against Rhizopus microsporus var. oligosporus; format: functional; procedure, shortened: as §1
[14] = Antifungal activity against Rhinocladiella aquaspersa by EUCAST method; format: functional
Procedure, shortened: (§4)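 Dematiaceous fungi were tested by the EUCAST spore-forming mold reference procedure: flat-bottom microdilution plates, RPMI 1640 plus 2% glucose, inoculum 2 × 105 to 5 × 10^5 CFU/ml. Endpoints were read visually at 24 and 48 h. Polyenes and azoles: 100% growth reduction vs drug-free control. CPF: minimum effective concentration. Run in duplicate and repeated twice.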

[15] = tested on: Curvularia lunata; assay: Antifungal activity against Curvularia lunata; format: functional
[16] = tested on: Curvularia lunata; assay: Antifungal activity against Curvularia lunata by EUCAST method; format: functional; settings: read-out: MEC; procedure, shortened: as §4
[17] = tested on: Rhizopus arrhizus; assay: Antifungal activity against Rhizopus oryzae; format: functional; procedure, shortened: as §1
[18] = tested on: Candida parapsilosis; assay: Antifungal activity against Candida parapsilosis by EUCAST method; format: functional; settings: Lodderomyces parapsilosis; procedure, shortened: as §3
[19] = tested on: Lichtheimia corymbifera; assay: Antifungal activity against Absidia corymbifera by EUCAST method; format: functional; settings: read-out: MEC
[20] = tested on: Meyerozyma guilliermondii; assay: Antifungal activity against Candida guilliermondii; format: functional; procedure, shortened: as §3
[21] = tested on: Fusarium solani; assay: Antifungal activity against Fusarium solani; format: functional
[22] = tested on: Geotrichum candidum; assay: Antifungal activity against Geotrichum candidum by EUCAST method; format: functional
[23] = tested on: Rhizomucor; assay: Antifungal activity against Rhizomucor species by EUCAST method; format: functional; settings: read-out: MEC; procedure, shortened: as §1
[24] = tested on: Aspergillus terreus; assay: Antifungal activity against Aspergillus terreus; format: functional
[25] = tested on: Cryptococcus gattii; assay: Antifungal activity against Cryptococcus neoformans var. gattii by EUCAST method; format: functional, Cryptococcus bacillisporus
Procedure, shortened: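 EUCAST yeast microdilution, modified for nonfermentative yeasts: plates were sealed and agitated at 350 rpm and 30°C for 48 h.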

[26] = tested on: Mucor; assay: Antifungal activity against Mucor species; format: functional
[27] = tested on: Scedosporium apiospermum; assay: Antifungal activity against Scedosporium apiospermum by EUCAST method; format: functional; settings: read-out: MEC; procedure, shortened: as §1
[28] = tested on: Candida albicans; assay: Antifungal activity against Candida albicans; format: functional; procedure, shortened: as §3
[29] = tested on: Rhizomucor; assay: Antifungal activity against Rhizomucor species; format: functional
[30] = Antifungal activity against Rhinocladiella aquaspersa; format: functional; procedure, shortened: as §4
[31] = tested on: Trichosporon inkin; assay: Antifungal activity against Trichosporon inkin by EUCAST method; format: functional; procedure, shortened: as §2
[32] = tested on: Fusarium oxysporum; assay: Antifungal activity against Fusarium oxysporum by EUCAST method; format: functional; settings: read-out: MEC
[33] = tested on: Candida albicans; assay: Antifungal activity against Candida albicans by EUCAST method; format: functional; procedure, shortened: as §3
[34] = tested on: Curvularia australiensis; assay: Antifungal activity against Bipolaris australiensis by EUCAST method; format: functional; settings: read-out: MEC; procedure, shortened: as §4
[35] = tested on: Lomentospora prolificans; assay: Antifungal activity against Scedosporium prolificans; format: functional; procedure, shortened: as §1
[36] = tested on: Fusarium solani; assay: Antifungal activity against Fusarium solani by EUCAST method; format: functional; settings: read-out: MEC

Compound: CC[C@H](C)C[C@H](C)CCCCCCCCC(=O)N[C@H]1C[C@@H](O)[C@@H](NCCN)NC(=O)[C@@H]2[C@@H](O)CCN2C(=O)[C@H]([C@H](O)CCN)NC(=O)[C@H]([C@H](O)[C@@H](O)c2ccc(O)cc2)NC(=O)[C@@H]2C[C@@H](O)CN2C(=O)[C@H]([C@@H](C)O)NC1=O [CASPOFUNGIN]
- MIC [1]: 0.19 µg/mL (≈ 0.174 µM)
- minimal effective concentration ([1]; read-out: MEC): 0.125 µg/mL
- MIC [2]: 0.45 µg/mL (≈ 0.412 µM)
- minimal effective concentration ([2]; read-out: MEC): 0.25 µg/mL
- minimal effective concentration [3]: > 8 µg/mL
- minimal effective concentration [4]: > 8 µg/mL
- MFC [5]: > 8 µg/mL
- MFC [6]: > 8 µg/mL
- MFC [7]: > 8 µg/mL
- MFC [8]: > 8 µg/mL
- MIC [9]: 0.68 µg/mL (≈ 0.622 µM)
- minimal effective concentration [10]: > 8 µg/mL
- MFC [11]: > 8 µg/mL
- MEC [12]: > 8 µg/mL
- MFC [13]: > 8 µg/mL
- MEC [14]: > 8 µg/mL
- MFC [15]: > 8 µg/mL
- minimal effective concentration [16]: > 8 µg/mL
- MFC [17]: > 8 µg/mL
- MIC [18]: 0.82 µg/mL (≈ 0.75 µM)
- minimal effective concentration [19]: > 8 µg/mL
- MFC [20]: > 2 µg/mL
- MFC [21]: > 8 µg/mL
- MIC [22]: 3 µg/mL (≈ 2.74 µM)
- minimal effective concentration [23]: > 8 µg/mL
- MFC [24]: > 8 µg/mL
- MIC [25]: 5.33 µg/mL (≈ 4.88 µM)
- MFC [26]: > 8 µg/mL
- minimal effective concentration [27]: > 8 µg/mL
- MFC [28]: 0.15 µg/mL (≈ 0.137 µM)
- MFC [29]: > 8 µg/mL
- MFC [30]: > 8 µg/mL
- MIC [31]: 5.33 µg/mL (≈ 4.88 µM)
- minimal effective concentration [32]: > 8 µg/mL
- MIC [33]: 0.14 µg/mL (≈ 0.128 µM)
- minimal effective concentration [34]: > 8 µg/mL
- MFC [35]: > 8 µg/mL
- minimal effective concentration [36]: > 8 µg/mL
